Measured values: ChEMBL document CHEMBL1156176, “Total synthesis, antiprotozoal and cytotoxicity activities of rhuschalcone VI and analogs” (Bioorg Med Chem, 2010)
Values after ≈ are worked out from the molar mass of the structure shown.

Key:
Parabodo caudatus [1] = assay: Antiprotozoal activity against Bodo caudatus at 0.6 mg/ml after 24 hrs by MTT assay; format: functional
Method in brief: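 Bodo caudatus (maintained at 30 °C in cereal grass medium diluted 1:1 with water, fed E. coli DH5α, subcultured every 7–12 days); 10,000 protozoa per well with penicillin/streptomycin/kanamycin, exposed 24 h to 0.6 mg/mL final; CuSO4 at same concentration as positive control, 8% DMSO solvent control. MTT added, 2 h, DMSO-dissolved, A570 viability; triplicates; inhibition vs controls.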

Parabodo caudatus [2] = assay: Antiprotozoal activity against Bodo caudatus after 48 hrs by MTT assay; format: functional
Method in brief: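 B. caudatus from culture in cereal grass medium diluted 1:1 with water plus E. coli DH5a, kept at 30 °C; adjusted to 1 × 10^5/mL with penicillin, streptomycin and kanamycin added; exposed 48 h to serial dilutions (final 0.0001–1000 µg/mL) at 37 °C/5% CO2; MTT added for 4 h, crystals dissolved in DMSO, A570 read; LC50 from triplicate determinations.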

[3] = Cytotoxicity against BHK cells at 100 ug/ml after 48 hrs by MTT assay; format: cell-based, Mesocricetus auratus; settings: hamster; for Activity: bhk, 48 h
Method in brief: (§1)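 BHK cells (DMEM/F10 1:1, 10% fetal calf serum, penicillin/streptomycin, 37 °C/5% CO2) at 1 × 10^5/mL, adhered overnight, exposed 48 h to serial dilutions (0.0001–100 µg/mL in figure). MTT for 4 h, DMSO solubilisation, A570; survival vs untreated cells; CC50 from triplicate means ± SD.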

Parabodo caudatus [4] = assay: Antiprotozoal activity against Bodo caudatus hrs by MTT assay; format: functional, organism-based; settings: TDE = time-dependent effect
Method in brief: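 B. caudatus adjusted to 1 × 10^5/mL in growth medium with penicillin/streptomycin/kanamycin, exposed 48 h at 37 °C/5% CO2 to serial dilutions (0.0001–1000 µg/mL final). MTT added for further 4 h, crystals dissolved in DMSO, absorbance 570 nm. LC50 (50% lethal concentration) from mean ± SD of triplicates.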

[5] = Cytotoxicity against BHK cells after 48 hrs by MTT assay; format: cell-based, Mesocricetus auratus; settings: hamster; method in brief: as §1

## COc1cc(O)c(C(=O)/C=C/c2ccc(O)cc2)cc1-c1cc(/C=C/C(=O)c2ccc(O)cc2O)ccc1O
Parabodo caudatus [1]
  Activity: 75%
Parabodo caudatus [2]
  LC50: 118 µg/mL (≈ 226 µM)
[3]
  Activity: Non-toxic
Parabodo caudatus [4]
  Activity: tde

## O=C(/C=C/c1ccc(O)c(-c2cc(C(=O)/C=C/c3ccc(O)cc3)c(O)cc2O)c1)c1ccccc1
Parabodo caudatus [1]
  Activity: 75%
Parabodo caudatus [2]
  LC50: 20.6 µg/mL (≈ 43 µM)
[3]
  Activity: Non-toxic
Parabodo caudatus [4]
  Activity: tde

## CC(C)=CCc1c(O)ccc(C(=O)/C=C/c2ccc(O)cc2)c1O [ISOBAVACHALCONE]
Parabodo caudatus [1]
  Activity: 75%
Parabodo caudatus [2]
  LC50: 4.36 µg/mL (≈ 13.4 µM)
[5]
  CC50 at 48 h: 86.9 µg/mL (≈ 268 µM)
Parabodo caudatus [4]
  Activity: tde

## O=C(/C=C/c1ccc(O)c(-c2cc(C(=O)/C=C/c3ccc(O)cc3)c(O)cc2O)c1)c1ccc(O)cc1O [RHUSCHALCONE VI]
Parabodo caudatus [1]
  Activity: 75%
Parabodo caudatus [2]
  LC50: 53.3 µg/mL (≈ 104 µM)
[3]; BHK cells
  CC50 at 48 h: 97.6 µg/mL (≈ 191 µM)
Parabodo caudatus [4]
  Activity: tde
